Laboratory results reported in ChEMBL document CHEMBL1800004, “Discovery of 4-anilinofuro[2,3-b]quinoline derivatives as selective and orally active compounds against non-small-cell lung cancers” (J Med Chem, 2011).
Values belong to the molecule of their own block, whether it stands above or below them. The source made the active and inactive calls. The rule behind the calls is not given here.

Key:
[1] = Volume of distribution at steady state in fasted CD-1(Crl) mouse at 2 mg/kg, iv administered as single dose; type: ADME, organism-based; set-up: dose 2 mg/kg, route intravenous; details: in vivo, read-out: Vdss
How it was run: (§1)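 Fasted male CD-1 (Crl) mice received a single intravenous dose of 2.0 mg/kg or a single oral dose of 20 mg/kg. Parameters came from mean plasma concentration–time profiles, run by a contract lab.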

[2] = tested on: Lung; assay: Drug uptake in lung of orthotropic lung cancer nude mouse model xenografted with human H1229 cells at 120 mg/kg, po administered for 2 weeks; type: ADME, organism-based; set-up: dose 120 mg/kg, route oral; details: in vivo, 336 h
[3] = Aqueous solubility of the compound by UV/ vis spectrophotometry; type: physicochemical
How it was run: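 Excess solid was added to doubly distilled water, sonicated 5 min, then stirred overnight at 25 °C to reach equilibrium. After centrifugation, supernatant absorbance was read by UV/vis at 315–420 nm against per-compound standard curves.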

[4] = Cmax in fasted CD-1(Crl) mouse at 2 mg/kg, iv administered as single dose; type: ADME, organism-based; set-up: dose 2 mg/kg, route intravenous; details: in vivo
How it was run: (§2)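 Fasted male CD-1 (Crl) mice each received a single intravenous dose of 2.0 mg/kg or a single oral dose of 20 mg/kg, and plasma concentration–time profiles were recorded. For the iv route, Cmax was extrapolated to plasma concentration at time 0. Half-life was derived from terminal time-point windows specified per compound.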

[5] = AUC (0 to infinity) in fasted CD-1(Crl) mouse at 2 mg/kg, iv administered as single dose; type: ADME, organism-based; set-up: time infinity, dose 2 mg/kg, route intravenous; details: plasma; how it was run: as §2
[6] = Mean residence time in fasted CD-1(Crl) mouse at 2 mg/kg, iv administered as single dose; type: ADME, organism-based; set-up: dose 2 mg/kg, route intravenous; details: in vivo; how it was run: as §1
[7] = Clearance in fasted CD-1(Crl) mouse at 2 mg/kg, iv administered as single dose; type: ADME, organism-based; set-up: dose 2 mg/kg, route intravenous; details: in vivo; how it was run: as §2
[8] = Apparent volume of distribution in fasted CD-1(Crl) mouse at 2 mg/kg, iv administered as single dose; type: ADME, organism-based; set-up: dose 2 mg/kg, route intravenous; details: in vivo, read-out: Vz; how it was run: as §2
[9] = Cmax in fasted CD-1(Crl) mouse at 20 mg/kg, po administered as single dose; type: ADME, organism-based; set-up: dose 20 mg/kg, route oral; details: in vivo; how it was run: as §2
[10] = AUC (0 to infinity) in fasted CD-1(Crl) mouse at 20 mg/kg, po administered as single dose; type: ADME, organism-based; set-up: dose 20 mg/kg, route oral, time infinity; details: plasma; how it was run: as §2
[11] = Tmax in fasted CD-1(Crl) mouse at 20 mg/kg, po administered as single dose; type: ADME, organism-based; set-up: dose 20 mg/kg, route oral; details: in vivo; how it was run: as §1
[12] = Mean residence time in fasted CD-1(Crl) mouse at 20 mg/kg, po administered as single dose; type: ADME, organism-based; set-up: dose 20 mg/kg, route oral; details: in vivo; how it was run: as §1
[13] = Oral bioavailability in fasted CD-1(Crl) mouse at 20 mg/kg administered as single dose; type: ADME, organism-based; details: in vivo; how it was run: as §1
[14] = Half life in fasted CD-1(Crl) mouse at 2 mg/kg, iv administered as single dose measured after 9 to 27 hrs post dose; type: ADME, organism-based; set-up: dose 2 mg/kg, route intravenous; details: in vivo; how it was run: as §2
[15] = Half life in fasted CD-1(Crl) mouse at 20 mg/kg, po administered as single dose measured after 2 to 24 hrs post dose; type: ADME, organism-based; set-up: dose 20 mg/kg, route oral; details: in vivo; how it was run: as §2
[16] = tested on: NCI-H460; assay: Antitumor activity against human NCI-H460 cells xenografted subcutaneously in BALB/c nude mouse assessed as survival rate at 60 to 120 mg/kg, po qd for 6 days relative to control; type: functional, organism-based
How it was run: (§3)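 NCI-H460 cells were grown in RPMI1640 with 10% NBS and harvested by trypsin. 5 × 10⁶ cells in 40% Matrigel were injected subcutaneously into the flanks of 6–8-week-old Balb/c nude mice. Once tumors reached 5 mm³, dosing ran 6 days (ip 10 or 20; oral 60 or 120), vehicle DMSO/1.4% Tween 80/1% carboxymethylcellulose saline. Tumors were caliper-measured, weighed at sacrifice, and survival analyzed by Kaplan–Meier.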

[17] = tested on: NCI-H460; assay: Antitumor activity against human NCI-H460 cells xenografted subcutaneously in BALB/c nude mouse assessed as decreased tumor size at 60 to 120 mg/kg, po qd for 6 days relative to control; type: functional, organism-based; how it was run: as §3
[18] = tested on: NCI-H460; assay: Antitumor activity against human NCI-H460 cells xenografted subcutaneously in BALB/c nude mouse assessed as decreased tumor size at 10 to 20 mg/kg, ip for 6 days relative to control; type: functional, organism-based; how it was run: as §3
[19] = tested on: NCI-H460; assay: Antitumor activity against human NCI-H460 cells xenografted subcutaneously in BALB/c nude mouse assessed as increased tumor regression at 10 to 20 mg/kg, ip for 6 days relative to control; type: functional, organism-based; how it was run: as §3
[20] = tested on: NCI-H460; assay: Effect on cell cycle in human NCI-H460 cells assessed as rounded-up phenotype at 1 uM after 24 hrs; type: functional, cell-based
How it was run: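 Morphology of H460 cells was inspected for rounding after 1 μM treatment for 24 h.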

[21] = tested on: NCI-H460; assay: Antitumor activity against human NCI-H460 cells xenografted subcutaneously in BALB/c nude mouse assessed as increased tumor regression at 60 to 120 mg/kg, po for 6 days relative to control; type: functional, organism-based; how it was run: as §3
[22] = tested on: NCI-H460; assay: Cell cycle arrest in human NCI-H460 cells assessed as cell accumulation in 4N ploidy after 24 hrs using propidium iodide staining based flow cytometric analysis; type: functional
[23] = tested on: NCI-H460; assay: Induction of apoptosis human NCI-H460 cells assessed as caspase 3 cleavage; type: functional, cell-based
[24] = tested on: NCI-H460; assay: Induction of apoptosis human NCI-H460 cells assessed as PARP cleavage; type: functional, cell-based
[25] = tested on: NCI-H460; assay: Increase in MPM2 phosphoprotein level in human NCI-H460 cells after 16 hrs by immunoblotting analysis; type: functional, cell-based
How it was run: (§4)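 H460 lysates were immunoblotted for MPM2 and cyclin B after 16 h treatment across a concentration series.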

[26] = tested on: NCI-H460; assay: Increase in cyclin B level in human NCI-H460 cells after 16 hrs by immunoblotting analysis; type: functional, cell-based; how it was run: as §4
[27] = tested on: NCI-H460; assay: Antimitotic activity in human NCI-H460 cells assessed as mitotic catastrophe at 3 uM after 12 hrs using DAPI staining based immunofluorescence analysis; type: functional, cell-based
How it was run: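 H460 cells were treated at 3 μM for 12 h and co-stained for α-tubulin (immunofluorescence) and DAPI. Images were taken at 1000×, and centrosome number was counted in 50 cells.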

[28] = species on record: Bos taurus; assay: Inhibition of bovine tubulin assessed as inhibition of microtubule formation preincubated at 1 uM by light-scattering assay relative to control
How it was run: (§5)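 Light-scattering assay with 5 μg bovine tubulin preincubated with compound. Spontaneous microtubule formation was followed as turbidity increase at OD 340 nm and compared with the untreated control.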

[29] = species on record: Bos taurus; assay: Inhibition of bovine tubulin assessed as inhibition of microtubule formation preincubated at 3 uM by light-scattering assay; how it was run: as §5
[30] = molecular target: T1, DNA topoisomerase 1 (Homo sapiens) (UniProt P11387); assay: Inhibition of human topoisomerase 1 mediated relaxation of super coiled pBR322 plasmid DNA at 30 uM after 30 mins by agarose gel electrophoresis
T1 sequence (whole entry): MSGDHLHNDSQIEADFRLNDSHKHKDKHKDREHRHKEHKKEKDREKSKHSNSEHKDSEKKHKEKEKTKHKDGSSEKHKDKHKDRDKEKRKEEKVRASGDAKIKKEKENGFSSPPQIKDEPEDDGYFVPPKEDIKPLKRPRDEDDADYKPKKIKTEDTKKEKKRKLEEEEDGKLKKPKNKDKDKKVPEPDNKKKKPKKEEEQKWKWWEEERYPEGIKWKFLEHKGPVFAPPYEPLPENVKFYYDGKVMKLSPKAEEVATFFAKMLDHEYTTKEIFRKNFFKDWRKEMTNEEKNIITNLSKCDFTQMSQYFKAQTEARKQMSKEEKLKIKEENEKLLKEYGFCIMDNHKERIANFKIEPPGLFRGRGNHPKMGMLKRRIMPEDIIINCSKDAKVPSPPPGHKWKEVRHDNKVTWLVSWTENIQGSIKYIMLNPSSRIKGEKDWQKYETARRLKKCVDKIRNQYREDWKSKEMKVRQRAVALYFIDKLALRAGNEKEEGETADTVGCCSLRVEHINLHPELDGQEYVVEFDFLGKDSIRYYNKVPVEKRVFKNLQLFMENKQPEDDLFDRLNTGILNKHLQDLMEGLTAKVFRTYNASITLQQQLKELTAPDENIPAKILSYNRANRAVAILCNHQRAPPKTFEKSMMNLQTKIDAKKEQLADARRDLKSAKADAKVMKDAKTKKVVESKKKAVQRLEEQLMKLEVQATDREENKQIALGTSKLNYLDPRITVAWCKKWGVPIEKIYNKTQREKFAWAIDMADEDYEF

[31] = molecular target: DNA topoisomerase 2-alpha (Homo sapiens) (UniProt P11388); assay: Inhibition of human topoisomerase 2 mediated relaxation of super coiled pBR322 plasmid DNA at 30 uM after 30 mins by agarose gel electrophoresis
DNA topoisomerase 2-alpha (Homo sapiens), sequence (P11388 whole entry): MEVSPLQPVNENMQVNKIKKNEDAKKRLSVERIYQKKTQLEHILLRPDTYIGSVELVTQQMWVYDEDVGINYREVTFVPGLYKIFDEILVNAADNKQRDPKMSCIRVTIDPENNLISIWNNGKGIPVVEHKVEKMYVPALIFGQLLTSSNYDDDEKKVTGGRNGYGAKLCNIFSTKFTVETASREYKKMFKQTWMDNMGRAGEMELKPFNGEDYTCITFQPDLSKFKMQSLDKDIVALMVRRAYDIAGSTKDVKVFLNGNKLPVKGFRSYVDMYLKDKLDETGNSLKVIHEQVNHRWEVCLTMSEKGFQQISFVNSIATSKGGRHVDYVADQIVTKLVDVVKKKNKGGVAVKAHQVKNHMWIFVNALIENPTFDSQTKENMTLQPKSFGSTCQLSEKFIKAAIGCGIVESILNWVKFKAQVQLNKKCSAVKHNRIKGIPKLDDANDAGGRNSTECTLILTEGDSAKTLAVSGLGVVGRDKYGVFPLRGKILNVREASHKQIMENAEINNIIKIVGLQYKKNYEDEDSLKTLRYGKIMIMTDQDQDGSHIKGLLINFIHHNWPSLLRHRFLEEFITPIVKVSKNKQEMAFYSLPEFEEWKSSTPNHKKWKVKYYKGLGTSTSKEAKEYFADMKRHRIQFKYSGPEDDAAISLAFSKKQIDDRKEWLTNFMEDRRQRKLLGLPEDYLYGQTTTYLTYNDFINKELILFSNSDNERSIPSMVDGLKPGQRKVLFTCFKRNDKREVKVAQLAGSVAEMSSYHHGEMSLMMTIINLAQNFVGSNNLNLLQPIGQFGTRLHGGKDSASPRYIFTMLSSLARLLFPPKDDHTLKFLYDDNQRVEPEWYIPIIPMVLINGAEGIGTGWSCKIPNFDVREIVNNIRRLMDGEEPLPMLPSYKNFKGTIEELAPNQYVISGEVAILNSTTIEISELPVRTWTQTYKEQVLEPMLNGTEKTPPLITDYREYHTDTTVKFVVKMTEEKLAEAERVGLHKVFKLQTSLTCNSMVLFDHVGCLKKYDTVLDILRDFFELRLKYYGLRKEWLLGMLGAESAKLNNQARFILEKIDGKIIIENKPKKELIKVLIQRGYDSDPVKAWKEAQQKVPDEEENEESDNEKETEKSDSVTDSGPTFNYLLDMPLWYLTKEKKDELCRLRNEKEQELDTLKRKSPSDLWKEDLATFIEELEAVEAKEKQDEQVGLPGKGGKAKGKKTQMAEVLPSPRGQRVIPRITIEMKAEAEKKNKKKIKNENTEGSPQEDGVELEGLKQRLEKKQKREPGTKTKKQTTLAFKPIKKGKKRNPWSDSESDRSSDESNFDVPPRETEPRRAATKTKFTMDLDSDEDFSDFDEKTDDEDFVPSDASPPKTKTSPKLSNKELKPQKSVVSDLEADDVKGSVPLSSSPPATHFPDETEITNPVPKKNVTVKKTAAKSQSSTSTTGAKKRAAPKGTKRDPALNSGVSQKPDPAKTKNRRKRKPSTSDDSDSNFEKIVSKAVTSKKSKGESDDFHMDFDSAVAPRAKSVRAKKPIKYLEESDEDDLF

[32] = tested on: H1229; assay: Anticancer activity against human H1229 cells xenografted in orthotropic lung cancer nude mouse model assessed as cancer growth inhibition at 120 mg/kg, po administered for 2 weeks monitored for 10 weeks; type: functional, organism-based; set-up: dose 120 mg/kg
How it was run: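 Orthotopic lung model using H-1229 cells. Nude mice were irradiated (500 rads γ) and anesthetized with ketamine/xylazine (160/12 mg/kg, im), then tumor tissue was implanted by cannula. Oral dosing lasted 2 weeks. Mice were checked daily for morbidity, and animal and primary tumor weights were recorded over 10 weeks.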

[33] = tested on: NCI-H460; assay: Antitumor activity against human NCI-H460 cells xenografted subcutaneously in BALB/c nude mouse assessed as survival rate at 10 to 20 mg/kg, ip for 6 days relative to control; type: functional, organism-based; how it was run: as §3

Vd [1]: 13.5 L/kg | Drug uptake [2]: Active | solubility [3]: 1050 µg/mL | Cmax [4]: 1490 ng/mL | AUC(0-inf) [5]: 363 ng·h/mL | MRT [6]: 2.5 h | clearance [7]: 91.9 mL/min/kg | Vd [8]: 38.8 L/kg | Cmax [9]: 1900 ng/mL | AUC(0-inf) [10]: 2070 ng·h/mL | Tmax [11]: 0.5 h | MRT [12]: 3 h | bioavailability [13]: 57.1% | half-life [14]: 4.9 h | half-life [15]: 3.4 h
SMILES: C/C(=N\OCCN)c1ccc(Nc2c3ccccc3nc3occc23)cc1.Cl

inhibition [28]: 50% | inhibition [29]: Active | inhibition [30]: inactive | inhibition [31]: inactive
SMILES: C/C(=N\OCCN)c1ccc(Nc2c3ccccc3nc3occc23)cc1
Activity [16]: Active | Activity [17]: Active | Activity [18]: Active | Activity [19]: Active | Activity [20]: Active | Activity [21]: Active | Activity [22]: Dose-dependent effect | Activity [23]: Dose-dependent effect | Activity [24]: Dose-dependent effect | Activity [25]: Dose-dependent effect | Activity [26]: Dose-dependent effect | Activity [27]: Active | Activity [32]: Active | Activity [33]: Active
